Converted amounts (≈) assume the structure as drawn.
What was measured:
Actinomyces viscosus [1] = assay: Compound is evaluated for minimal bactericidal concentration against plaque formation for Actinomyces viscosus; type: functional, organism-based
Outline: (§1)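 Preformed in vitro plaques of S. mutans NCTC 10449 or A. viscosus M-100 were grown on ceramic hydroxylapatite under anaerobic conditions at 37 °C in sucrose-supplemented medium. Plaques were immersed for 30 min at 37 °C in compound at 0.3–20 mM, rinsed, and moved to broth containing bromocresol purple. Kill was judged by no acid production, no turbidity increase and no growth on plating at 48 h. Plaques were run in quadruplicate.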

Streptococcus mutans [2] = assay: Compound is evaluated for the effect of saliva upon the antiplaque activity at 0% of saliva and at 0.05 percentage of compound; - = No plaque accumulation; type: functional, organism-based
Outline: (§2)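 Hydroxylapatite plate antiplaque assay against S. mutans run for 48 h, with two 1-min exposures to aqueous compound per 24 h. Growth medium contained 0, 5 or 50% pooled human saliva (paraffin-stimulated, centrifuged, filtered, membrane-sterilized). Plaque was stained with FD&C Red No. 3 and graded none, slight or moderate. Staining potential was scored on plates run without inoculum and graded none or slight.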

[3] = Compound is evaluated for stain index; type: functional
Outline: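 Ratio of the minimum concentration staining a plaque-free ceramic hydroxylapatite plate to the minimum plaque-inhibiting concentration, both run under the same conditions. Plates got two 1-min soaks (0.1–0.001%), each followed by air-drying, then a water rinse. They were then held 24 h anaerobically at 37 °C in sucrose beef-extract medium, with or without S. mutans OMZ-61, repeated once. Staining was 1-min 1% FD&C Red No. 3, scored visually.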

Streptococcus mutans [4] = assay: Compound is evaluated for the effect of saliva upon the staining potential at 0% of saliva and at 0.01 percentage of compound; + = Slight staining; type: functional, organism-based; outline: as §2
Streptococcus mutans [5] = assay: Compound is evaluated for the effect of saliva upon the antiplaque activity at 0% of saliva and at 0.025 percentage of compound; + = Slight staining; type: functional, organism-based; outline: as §2
Streptococcus mutans [6] = assay: Compound is evaluated for the effect of saliva upon the antiplaque activity at 0% of saliva and at 0.01 percentage of compound; - = No plaque accumulation; type: functional, organism-based; outline: as §2
Actinomyces naeslundii = assay: Compound is evaluated for plaque-bactericidal index (PBI) against Actinomyces naeslundii 631; type: functional
Streptococcus mutans [7] = assay: Compound is evaluated for the effect of saliva upon the antiplaque activity at 50% of saliva and at 0.05 percentage of compound; - = No plaque accumulation; type: functional, organism-based; outline: as §2
Streptococcus mutans [8] = assay: Compound is evaluated for plaque-bactericidal index (PBI) against Streptococcus mutans 10449; type: functional
Streptococcus mutans [9] = assay: Compound is evaluated for the effect of saliva upon the antiplaque activity at 50% of saliva and at 0.01 percentage of compound; + = Slight plaque accumulation; type: functional, organism-based; outline: as §2
Escherichia coli [10] = assay: Antimicrobial minimum inhibitory concentration against Escherichia coli 100/B22; type: functional
Outline: (§3)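 Serial twofold tube dilution in tryptose phosphate broth. Each compound was prepared as a 1000 μg/mL aqueous stock and diluted in double-strength broth, then 2×10^5 cells were added. Tubes were incubated aerobically at 37 °C for 24 h. The MIC was taken as the lowest concentration with no visible growth.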

Actinomyces viscosus [11] = assay: Compound is evaluated for plaque-bactericidal index (PBI) against Actinomyces viscosus M-100; type: functional
Staphylococcus aureus [12] = assay: Compound is evaluated for the antimicrobial minimum inhibitory concentration against Staphylococcus aureus (Smith); type: functional; outline: as §3
Streptococcus sanguinis [13] = assay: Compound is evaluated for plaque-bactericidal index (PBI) against Streptococcus sanguis 10558; type: functional
Streptococcus mutans [14] = assay: Compound is evaluated for the effect of saliva upon the antiplaque activity at 0% of saliva and at 0.05 percentage of compound; + = Slight staining; type: functional, organism-based; outline: as §2
Escherichia coli [15] = assay: Antimicrobial minimum inhibitory concentration against Escherichia coli AB1932-1; type: functional; outline: as §3
Klebsiella pneumoniae = assay: Minimum inhibitory concentration against Klebsiella pneumonia 39645; type: functional; outline: as §3
Streptococcus mutans [16] = assay: Compound is evaluated for the effect of saliva upon the antiplaque activity at 50% of saliva and at 0.05 percentage of compound; + = Slight staining; type: functional, organism-based; outline: as §2
Streptococcus mutans [17] = assay: Compound is evaluated for the effect of saliva upon the antiplaque activity at 50% of saliva and at 0.01 percentage of compound; - = No staining; type: functional, organism-based; outline: as §2
Pseudomonas aeruginosa [18] = assay: Compound is evaluated for the antimicrobial minimum inhibitory concentration against Pseudomonas aeruginosa MGH-1; type: functional
Streptococcus mutans [19] = assay: Compound is evaluated for minimal bactericidal concentration against plaque formation for Streptococcus mutans; type: functional, organism-based; outline: as §1
Streptococcus mutans [20] = assay: Compound is evaluated for the effect of saliva upon the antiplaque activity at 50% of saliva and at 0.025 percentage of compound; + = Slight staining; type: functional, organism-based; outline: as §2
Streptococcus mutans [21] = assay: Compound is evaluated for the effect of saliva upon the antiplaque activity at 0% of saliva and at 0.025 percentage of compound; - = No plaque accumulation; type: functional, organism-based; outline: as §2
Streptococcus mutans [22] = assay: Compound is evaluated for minimum plaque inhibitory concentration using a standard test organism, Streptococcus mutans OMZ-61; type: functional
Outline: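 S. mutans OMZ-61 in pH 7.0 beef extract–trypticase medium with 0.5% sucrose. Sterile ceramic hydroxylapatite plates got two 1-min soaks in 0.1–0.001% compound, each followed by 1-min air-drying, then a 5-min water rinse. Plates were put in inoculated medium at 37 °C anaerobically for 24 h. The cycle was repeated for a second 24 h. Plaque was stained with 1% FD&C Red No. 3. Value is the lowest concentration completely preventing plaque.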

Proteus mirabilis [23] = assay: Compound is evaluated for the antimicrobial minimum inhibitory concentration against Proteus mirabilis MGH-1; type: functional; outline: as §3
Streptococcus mutans [24] = assay: Compound is evaluated for the effect of saliva upon the antiplaque activity at 50% of saliva and at 0.025 percentage of compound; - = No plaque accumulation; type: functional, organism-based; outline: as §2
Escherichia coli [25] = assay: Minimum inhibitory concentration against Escherichia coli (Vogel); type: functional; outline: as §3
Streptococcus mutans [26] = assay: Compound is evaluated for the effect of saliva upon the antiplaque activity of the compound at 0% of saliva and at 0.025 percentage of compound; - = No staining; type: functional, organism-based; outline: as §2
Streptococcus mutans [27] = assay: Compound is evaluated for the effect of saliva upon the antiplaque activity of the compound at 50% of saliva and at 0.01 percentage of compound; - = No plaque accumulation; type: functional, organism-based; outline: as §2
Streptococcus mutans [28] = assay: Compound is evaluated for the effect of saliva upon the antiplaque activity of the compound at 50% of saliva and at 0.05 percentage of compound; + = Slight staining; type: functional, organism-based; outline: as §2
Streptococcus mutans [29] = assay: Compound is evaluated for the effect of saliva upon the antiplaque activity of the compound at 50% of saliva and at 0.05 percentage of compound; - = No plaque accumulation; type: functional, organism-based; outline: as §2
Streptococcus mutans [30] = assay: Compound is evaluated for the effect of saliva upon the antiplaque activity of the compound at 0% of saliva and at 0.05 percentage of compound; + = Slight staining; type: functional, organism-based; outline: as §2
Streptococcus mutans [31] = assay: Compound is evaluated for the effect of saliva upon the antiplaque activity of the compound at 0% of saliva and at 0.01 percentage of compound; - = No plaque accumulation; type: functional, organism-based; outline: as §2
Streptococcus mutans [32] = assay: Compound is evaluated for the effect of saliva upon the antiplaque activity of the compound at 50% of saliva and at 0.025 percentage of compound; - = No staining; type: functional, organism-based; outline: as §2
Proteus mirabilis [33] = assay: Minimum antimicrobial inhibitory concentration against Proteus mirabilis MGH-1; type: functional; outline: as §3
Streptococcus mutans [34] = assay: Compound is evaluated for the effect of saliva upon the antiplaque activity of the compound at 0% of saliva and at 0.05 percentage of compound; - = No plaque accumulation; type: functional, organism-based; outline: as §2
Streptococcus mutans [35] = assay: Compound is evaluated for the effect of saliva upon the antiplaque activity of the compound at 0% of saliva and at 0.025 percentage of compound; - = No plaque accumulation; type: functional, organism-based; outline: as §2
Streptococcus mutans [36] = assay: Compound is evaluated for the effect of saliva upon the antiplaque activity of the compound at 50% of saliva and at 0.025 percentage of compound; - = No plaque accumulation; type: functional, organism-based; outline: as §2
Streptococcus mitis = assay: Compound is evaluated for plaque-bactericidal index (PBI) against Streptococcus mitis 90557
Streptococcus sanguinis [37] = assay: Compound is evaluated for plaque-bactericidal index (PBI) against Streptococcus sanguis 10558
Streptococcus mutans [38] = assay: Compound is evaluated for the growth inhibition of Streptococcus mutans OMZ-61; type: functional
Streptococcus mutans [39] = assay: Minimum plaque inhibitory concentration using a standard test organism, Streptococcus mutans OMZ-61; type: functional, organism-based
Outline: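 Ceramic hydroxylapatite plates were soaked twice for 1 min each in compound at […] (aqueous), air-dried and rinsed, then hung in sucrose beef-extract medium (pH 7.0) inoculated with late-log S. mutans OMZ-61. Incubation was anaerobic at 37 °C for 24 h, and treatment plus reinoculation were repeated for a second 24 h. Plaque was stained with 1% FD&C Red No. 3 and scored visually. The value is the lowest concentration giving no plaque while medium growth matched control.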

Staphylococcus aureus [40] = assay: Minimum antimicrobial inhibitory concentration against Staphylococcus aureus; type: functional; outline: as §3
Streptococcus mutans [41] = assay: Compound is evaluated for the inhibition of plaque-forming enzyme of Streptococcus mutans OMZ-61; type: functional
Outline: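 S. mutans OMZ-61 was grown anaerobically at 37 °C for 24 h in glucose medium. The cell-free filtrate, adjusted to pH 5.5, served as the dextran/levan sucrase source. Reactions contained 3 μmol 14C-sucrose in citrate phosphate buffer pH 5.5 with 4% EtOH and ran 2 h at 37 °C. MeOH-insoluble polysaccharide was counted by scintillation. Compounds were tested at 50, 160 and 500 μg base/mL, with lower levels if needed, and I50 was read graphically.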

Pseudomonas aeruginosa [42] = assay: Minimum antimicrobial inhibitory concentration against Pseudomonas aeruginosa MGH-2; type: functional; outline: as §3
Streptococcus mutans [43] = assay: Compound is evaluated for the effect of saliva upon the staining potential of the compound at 0% of saliva and at 0.01 percentage of compound; - = No staining; type: functional, organism-based; outline: as §2
Streptococcus mutans [44] = assay: Compound is evaluated for the effect of saliva upon the antiplaque activity of the compound at 50% of saliva and at 0.01 percentage of compound; - = No staining; type: functional, organism-based; outline: as §2

In the case of `N=C(NCCCCCCNC(=N)NC(=N)Nc1ccc(Cl)cc1)NC(=N)Nc1ccc(Cl)cc1` [CHLORHEXIDINE], the Concentration (Actinomyces viscosus [1]) is reported as 1.6 mM, the Plaque accum (Streptococcus mutans [2]) is reported as “No plaque accumulation” and the Stain index [3] is reported as 1. The Staining potential (Streptococcus mutans [4]) was “No staining”, the Staining potential (Streptococcus mutans [5]) was “No staining” and the Plaque accum (Streptococcus mutans [6]) was “No plaque accumulation”. The PBI (Actinomyces naeslundii) was 19.2, the Plaque accum (Streptococcus mutans [7]) was “No plaque accumulation” and the PBI (Streptococcus mutans [8]) was 25.6. For the same compound, the Plaque accum (Streptococcus mutans [9]) was “No plaque accumulation”, the MIC (Escherichia coli [10]) was 1 µg/mL (≈ 1.98 µM) and the PBI (Actinomyces viscosus [11]) was 19.2. The MIC (Staphylococcus aureus [12]) was 0.2 µg/mL (≈ 0.396 µM), the PBI (Streptococcus sanguinis [13]) was 32 and the Staining potential (Streptococcus mutans [14]) was “No staining”. The MIC (Escherichia coli [15]) was 0.5 µg/mL (≈ 0.989 µM), the MIC (Klebsiella pneumoniae) was 3.9 µg/mL (≈ 7.72 µM) and the Staining potential (Streptococcus mutans [16]) was “No staining”. For the same compound, the Staining potential (Streptococcus mutans [17]) was “No staining”, the MIC (Pseudomonas aeruginosa [18]) was 15.6 µg/mL (≈ 30.9 µM) and the Concentration (Streptococcus mutans [19]) was 3.2 mM. The Staining potential (Streptococcus mutans [20]) was “No staining”, the Plaque accum (Streptococcus mutans [21]) was “No plaque accumulation” and the “Min plague Inhibitory” value (Streptococcus mutans [22]) was 0.005%. For the same compound, the MIC (Proteus mirabilis [23]) was 15.6 µg/mL (≈ 30.9 µM), the Plaque accum (Streptococcus mutans [24]) was “No plaque accumulation” and the MIC (Escherichia coli [25]) was 0.5 µg/mL (≈ 0.989 µM).
For `CCCCCCCCN=c1ccn(CCCCCCCCCCn2ccc(=NCCCCCCCC)cc2)cc1.Cl.Cl` [OCTENIDINE HYDROCHLORIDE], the Staining potential (Streptococcus mutans [26]) was “No staining”, the Concentration (Actinomyces viscosus [1]) was 1.6 mM and the Plaque accum (Streptococcus mutans [27]) was “No plaque accumulation”. For the same compound, the Stain index [3] was 10, the Staining potential (Streptococcus mutans [28]) was “No staining” and the Plaque accum (Streptococcus mutans [29]) was “No plaque accumulation”. For the same compound, the Staining potential (Streptococcus mutans [30]) was “No staining”, the PBI (Actinomyces naeslundii) was 19.2 and the Plaque accum (Streptococcus mutans [31]) was “No plaque accumulation”. The PBI (Streptococcus mutans [8]) was 25.6, the Staining potential (Streptococcus mutans [32]) was “No staining” and the MIC (Proteus mirabilis [33]) was 2 µg/mL. For the same compound, the Plaque accum (Streptococcus mutans [34]) was “No plaque accumulation”, the Plaque accum (Streptococcus mutans [35]) was “No plaque accumulation” and the MIC (Escherichia coli [10]) was 1 µg/mL. For the same compound, the PBI (Actinomyces viscosus [11]) was 19.2, the Plaque accum (Streptococcus mutans [36]) was “No plaque accumulation” and the MIC (Escherichia coli [15]) was 1 µg/mL. The MIC (Klebsiella pneumoniae) was 2 µg/mL, the PBI (Streptococcus mitis) was 32 and the Concentration (Streptococcus mutans [19]) was 3.2 mM. The PBI (Streptococcus sanguinis [37]) was 32, the MIC (Streptococcus mutans [38]) was 1 (ug of base) ml-1 and the Concentration (Streptococcus mutans [39]) was 0.005%. For the same compound, the MIC (Staphylococcus aureus [40]) was 1 µg/mL, the I50 (Streptococcus mutans [41]) was 31 (ug of base) ml-1 and the MIC (Pseudomonas aeruginosa [42]) was 3.9 µg/mL. The Staining potential (Streptococcus mutans [43]) was “No staining”, the Staining potential (Streptococcus mutans [44]) was “No staining” and the MIC (Escherichia coli [25]) was 1 µg/mL.

Reference: ChEMBL document CHEMBL1122519, “Bispyridinamines: a new class of topical antimicrobial agents as inhibitors of dental plaque” (1984)
